From ChEMBL document CHEMBL4706672 (J Med Chem, 2021)
Activity calls are given as the source filed them. The rule behind the calls is not given here.

Experiments:
MIA PaCa-2 = assay: Antiproliferative activity against human MIA PaCa-2 cells assessed as reduction in cell viability incubated for 3 days by MTT assay; assay type: functional, cell-based; details: MIA PaCa-2, 72 h
Summary of the method: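 MTT assay. Cells were seeded at 3000–6000/well and incubated overnight, then exposed to compound or DMSO vehicle for 3 days in RPMI-1640 or DMEM with 10% FBS at 37 °C, 5% CO2. MTT (3 mg/ml) was added for 3 h at 37 °C, formazan was dissolved in DMSO and absorbance read at 570 nm. IC50 from three independent experiments, mean ± SD.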

[1] = biological target: Signal transducer and activator of transcription 3 (Homo sapiens) (UniProt P40763); assay: Inhibition of STAT3 phosphorylation in human MIA PaCa-2 cells at 0.5 to 1 uM after 16 hrs by western blot analysis; assay type: cell-based; details: dose 0.5-1 µM
Summary of the method: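 Cells were seeded in 6-well plates (BxPC-3 500 × 10^3, MIA PaCa-2 200 × 10^3 cells/well) and exposed to compound for 16 h. Lysis was at 4 °C by sonication in Tris/NaCl/Triton/SDS buffer, pH 7.4, with protease and phosphatase inhibitors. Lysates were run on SDS-PAGE, transferred to PVDF and probed for STAT3, pSTAT3 and NQO1 with GAPDH as loading control. Immunoblots were imaged on an Odyssey system.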

[2] = biological target: Protein cereblon/Signal transducer and activator of transcription 3 (Homo sapiens, UniProt P40763+Q96SW2); assay: Protac activity at CRBN/STAT3 in human BxPC-3 cells assessed as increase in inhibition of STAT3 protein levels at 2 to 3 uM incubated for 16 hrs in presence of protein synthesis inhibitor cycloheximide by western blot analysis; assay type: cell-based; details: dose 2-3 µM
Summary of the method: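 BxPC-3 cells pretreated 1 h with cycloheximide, then test agent for 16 h. Lysates immunoblotted for STAT3 and NQO1 against GAPDH, fluorescent imaging.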

[3] = biological target: T1, Protein cereblon/E3 ubiquitin-protein ligase ZFP91 (Homo sapiens, UniProt Q96SW2+Q96JP5); assay: Protac activity at CRBN/ZFP91 in human BxPC-3 cells assessed as induction of ZF91 degradation at 1 uM incubated for 16 hrs by western blot analysis; assay type: cell-based
Summary of the method: (§1)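 BxPC-3 cells treated for 4, 16 or 24 h across a concentration series. ZFP91 immunoblotted against GAPDH; bands quantified by densitometry, DC50 calculated from dose-response curves of the densitometry.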

[4] = biological target: T1, Protein cereblon/E3 ubiquitin-protein ligase ZFP91; assay: Protac activity at CRBN/ZFP91 in human BxPC-3 cells assessed as induction of ZF91 degradation incubated for 4 hrs by western blot analysis; assay type: cell-based; summary of the method: as §1
[5] = biological target: T1, Protein cereblon/E3 ubiquitin-protein ligase ZFP91; assay: Protac activity at CRBN/ZFP91 in human BxPC-3 cells assessed as ZF91 protein degradation at 1 uM incubated for 16 hrs in presence of proteasome inhibitor carfilzomib by western blot analysis; assay type: cell-based
Summary of the method: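 BxPC-3 cells pretreated 1 h with carfilzomib at 1 μM, then exposed 16 h. Lysates blotted for ZFP91 with GAPDH control; bands quantified by densitometry.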

[6] = biological target: T1, Protein cereblon/E3 ubiquitin-protein ligase ZFP91; assay: Protac activity at CRBN/ZFP91 in human MIA PaCa-2 cells assessed as ZF91 protein degradation at 0.1 to 0.5 uM incubated for 16 hrs in presence of proteasome inhibitor carfilzomib by western blot analysis; assay type: cell-based; details: dose 0.1-0.5 µM
[7] = biological target: T1, Protein cereblon/E3 ubiquitin-protein ligase ZFP91; assay: Protac activity at CRBN/ZFP91 in human BxPC-3 cells assessed as degradation of ZFP91 at 0.5 uM incubated for 16 hrs in presence of napabucasin by western blot analysis; assay type: cell-based
Summary of the method: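 Whole-cell lysates immunoblotted for ZFP91, GAPDH reference, densitometric quantification.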

[8] = biological target: Protein cereblon/Eukaryotic peptide chain release factor GTP-binding subunit ERF3A (Homo sapiens) (UniProt Q96SW2+P15170); assay: Protac activity at CRBN/GSPT in human BxPC-3 cells assessed as degradation of GSPT at 1 to 3 uM incubated for 16 hrs by western blot analysis; assay type: cell-based; details: dose 1-3 µM
Summary of the method: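 BxPC-3 cells were treated with compound for 16 h, then lysed and immunoblotted for GSPT (1:1000) alongside GAPDH. Detection used fluorescent secondary antibodies on an Odyssey imager, and bands were quantified by densitometry.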

[9] = biological target: Protein cereblon/Transmembrane protease serine 4 (Homo sapiens) (UniProt Q9NRS4+Q96SW2); assay: Protac activity at CRBN/TMPRSS4 in human BxPC-3 cells assessed as TMPRSS4 degradation incubated for 16 hrs by proteomic analysis; assay type: cell-based
Summary of the method: (§2)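 BxPC-3 cells exposed 16 h in triplicate (control, PROTAC) or duplicate (other arms); lysed in RIPA at 4 °C, 75 μg protein per sample. Reduced with DTT (1 h, 55 °C), alkylated with 2-chloroacetamide, acetone-precipitated, trypsin-digested overnight at 37 °C, TMT 10plex labelled, relative quantitation by LC-tandem MS.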

[10] = biological target: Protein cereblon/Dynein light chain Tctex-type 1 (Homo sapiens) (UniProt Q96SW2+P63172); assay: Protac activity at CRBN/DYNLT1 in human BxPC-3 cells assessed as DYNLT1 degradation incubated for 16 hrs by proteomic analysis; assay type: cell-based
Summary of the method: (§3)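 TMT 10plex proteomics. […] Samples (75 μg) were reduced with DTT, alkylated with 2-chloroacetamide, acetone-precipitated, trypsin-digested overnight at 37 °C and TMT-labeled for LC-MS/MS relative quantitation.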

[11] = biological target: Protein cereblon/Kunitz-type protease inhibitor 1 (Homo sapiens) (UniProt Q96SW2+O43278); assay: Protac activity at CRBN/SPINT1 in human BxPC-3 cells assessed as SPINT1 degradation incubated for 16 hrs by proteomic analysis; assay type: cell-based; summary of the method: as §3
[12] = biological target: Protein cereblon/Desmoplakin (Homo sapiens) (UniProt Q96SW2+P15924); assay: Protac activity at CRBN/DSP in human BxPC-3 cells assessed as DSP degradation incubated for 16 hrs by proteomic analysis; assay type: cell-based; summary of the method: as §3
[13] = biological target: Protein cereblon/Protein LTV1 homolog (Homo sapiens) (UniProt Q96SW2+Q96GA3); assay: Protac activity at CRBN/LTV1 in human BxPC-3 cells assessed as LTV1 degradation incubated for 16 hrs by proteomic analysis; assay type: cell-based; summary of the method: as §3
[14] = biological target: Protein cereblon/Nectin-1 (Homo sapiens) (UniProt Q96SW2+Q15223); assay: Protac activity at CRBN/Nectin-1 in human BxPC-3 cells assessed as Nectin-1 degradation incubated for 16 hrs by proteomic analysis; assay type: cell-based; summary of the method: as §3
[15] = biological target: Protein cereblon/Small EDRK-rich factor 2 (Homo sapiens) (UniProt Q96SW2+P84101); assay: Protac activity at CRBN/SERF2 in human BxPC-3 cells assessed as SERF2 degradation incubated for 16 hrs by proteomic analysis; assay type: cell-based; summary of the method: as §3
[16] = biological target: Protein cereblon/DNA polymerase delta subunit 4 (Homo sapiens) (UniProt Q9HCU8+Q96SW2); assay: Protac activity at CRBN/POLD4 in human BxPC-3 cells assessed as POLD4 degradation incubated for 16 hrs by proteomic analysis; assay type: cell-based; summary of the method: as §3
[17] = biological target: Protein cereblon/Anamorsin (Homo sapiens) (UniProt Q96SW2+Q6FI81); assay: Protac activity at CRBN/CIAPIN1 in human BxPC-3 cells assessed as CIAPIN1 degradation incubated for 16 hrs by proteomic analysis; assay type: cell-based; summary of the method: as §3
[18] = Upregulation of RND3 protein levels in human BxPC-3 cells incubated for 16 hrs by proteomic analysis; assay type: functional; summary of the method: as §2
[19] = Upregulation of MPV17 protein levels in human BxPC-3 cells incubated for 16 hrs by proteomic analysis; assay type: functional; summary of the method: as §2

T1 sequence (Q96JP5 2-570 partner limits assumed): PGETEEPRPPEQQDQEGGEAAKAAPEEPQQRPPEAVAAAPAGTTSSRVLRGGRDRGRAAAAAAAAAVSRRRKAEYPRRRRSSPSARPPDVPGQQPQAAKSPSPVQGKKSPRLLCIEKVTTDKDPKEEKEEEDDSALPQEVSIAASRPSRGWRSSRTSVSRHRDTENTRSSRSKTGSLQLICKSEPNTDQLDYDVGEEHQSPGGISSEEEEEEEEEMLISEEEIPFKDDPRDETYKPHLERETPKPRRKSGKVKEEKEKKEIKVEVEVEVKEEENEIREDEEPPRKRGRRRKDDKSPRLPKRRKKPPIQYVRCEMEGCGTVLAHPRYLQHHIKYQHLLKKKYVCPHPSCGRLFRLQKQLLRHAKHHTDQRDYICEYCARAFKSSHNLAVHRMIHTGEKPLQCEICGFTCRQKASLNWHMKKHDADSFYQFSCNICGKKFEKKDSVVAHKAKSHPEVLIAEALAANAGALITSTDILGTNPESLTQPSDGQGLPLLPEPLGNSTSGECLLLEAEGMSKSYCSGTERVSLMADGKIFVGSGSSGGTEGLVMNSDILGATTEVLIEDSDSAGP
T1 sequence (Q96SW2 whole entry): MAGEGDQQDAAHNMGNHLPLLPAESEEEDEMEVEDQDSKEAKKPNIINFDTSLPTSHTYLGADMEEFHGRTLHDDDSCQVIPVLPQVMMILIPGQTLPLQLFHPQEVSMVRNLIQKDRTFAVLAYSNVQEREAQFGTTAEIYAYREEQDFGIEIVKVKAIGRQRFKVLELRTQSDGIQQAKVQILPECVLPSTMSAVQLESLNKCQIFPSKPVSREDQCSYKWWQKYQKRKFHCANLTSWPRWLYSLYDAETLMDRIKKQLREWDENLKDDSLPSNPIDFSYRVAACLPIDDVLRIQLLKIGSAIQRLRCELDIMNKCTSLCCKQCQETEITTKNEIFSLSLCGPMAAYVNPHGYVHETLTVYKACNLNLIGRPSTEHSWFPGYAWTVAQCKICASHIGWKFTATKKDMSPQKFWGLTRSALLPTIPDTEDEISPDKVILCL
Chain of Protein cereblon/Anamorsin (Homo sapiens) (Q6FI81 whole entry, looked up): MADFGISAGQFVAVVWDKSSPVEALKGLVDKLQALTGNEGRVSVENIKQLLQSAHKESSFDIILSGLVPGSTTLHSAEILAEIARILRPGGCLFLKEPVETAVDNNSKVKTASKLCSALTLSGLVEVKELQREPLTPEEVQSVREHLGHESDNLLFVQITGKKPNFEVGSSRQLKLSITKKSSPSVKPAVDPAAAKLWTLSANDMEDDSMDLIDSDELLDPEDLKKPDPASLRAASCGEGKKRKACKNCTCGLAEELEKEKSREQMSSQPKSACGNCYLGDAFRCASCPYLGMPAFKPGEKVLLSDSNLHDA
Chain of Protein cereblon/Anamorsin (Homo sapiens) (Q96SW2 whole entry, looked up): as the sequence (Q96SW2 whole entry) above
Chain of Protein cereblon/Protein LTV1 homolog (Homo sapiens) (Q96GA3 whole entry, looked up): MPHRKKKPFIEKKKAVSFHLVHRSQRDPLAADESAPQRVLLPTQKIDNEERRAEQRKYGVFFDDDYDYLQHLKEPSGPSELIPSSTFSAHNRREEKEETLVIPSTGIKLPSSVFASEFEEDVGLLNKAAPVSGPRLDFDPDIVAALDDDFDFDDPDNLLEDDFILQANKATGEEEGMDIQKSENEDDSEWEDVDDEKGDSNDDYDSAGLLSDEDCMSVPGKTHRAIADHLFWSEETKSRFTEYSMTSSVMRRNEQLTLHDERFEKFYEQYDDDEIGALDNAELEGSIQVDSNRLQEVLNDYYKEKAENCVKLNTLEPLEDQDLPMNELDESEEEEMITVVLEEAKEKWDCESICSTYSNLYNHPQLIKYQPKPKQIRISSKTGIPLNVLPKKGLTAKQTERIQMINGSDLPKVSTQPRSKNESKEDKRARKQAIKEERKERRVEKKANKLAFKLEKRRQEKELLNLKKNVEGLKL
Chain of Protein cereblon/Protein LTV1 homolog (Homo sapiens) (Q96SW2 whole entry, looked up): as the sequence (Q96SW2 whole entry) above
Chain of Protein cereblon/Small EDRK-rich factor 2 (Homo sapiens) (P84101 whole entry, looked up): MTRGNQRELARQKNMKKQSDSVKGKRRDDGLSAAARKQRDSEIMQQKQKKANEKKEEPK
Chain of Protein cereblon/Small EDRK-rich factor 2 (Homo sapiens) (Q96SW2 whole entry, looked up): as the sequence (Q96SW2 whole entry) above
Chain of Protein cereblon/Nectin-1 (Homo sapiens) (Q15223 whole entry, looked up): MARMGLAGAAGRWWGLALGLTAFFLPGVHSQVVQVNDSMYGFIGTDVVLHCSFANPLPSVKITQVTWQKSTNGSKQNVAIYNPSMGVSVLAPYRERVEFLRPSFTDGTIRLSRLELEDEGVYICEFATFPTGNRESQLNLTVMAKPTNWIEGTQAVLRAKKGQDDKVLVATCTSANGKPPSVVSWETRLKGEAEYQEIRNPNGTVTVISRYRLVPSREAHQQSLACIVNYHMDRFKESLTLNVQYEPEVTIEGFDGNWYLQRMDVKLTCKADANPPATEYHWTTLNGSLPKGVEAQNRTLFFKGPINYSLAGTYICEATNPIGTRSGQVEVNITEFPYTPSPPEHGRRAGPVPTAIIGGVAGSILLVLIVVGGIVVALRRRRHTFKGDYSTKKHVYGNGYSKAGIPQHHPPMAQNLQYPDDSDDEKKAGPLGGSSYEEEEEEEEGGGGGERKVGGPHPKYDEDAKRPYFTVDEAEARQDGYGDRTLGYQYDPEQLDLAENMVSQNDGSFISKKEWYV
Chain of Protein cereblon/Nectin-1 (Homo sapiens) (Q96SW2 whole entry, looked up): as the sequence (Q96SW2 whole entry) above
Chain of Protein cereblon/Dynein light chain Tctex-type 1 (Homo sapiens) (P63172 whole entry, looked up): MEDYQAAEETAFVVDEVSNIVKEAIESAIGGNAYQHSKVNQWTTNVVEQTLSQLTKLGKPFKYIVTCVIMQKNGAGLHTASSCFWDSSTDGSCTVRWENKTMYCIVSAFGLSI
Chain of Protein cereblon/Dynein light chain Tctex-type 1 (Homo sapiens) (Q96SW2 whole entry, looked up): as the sequence (Q96SW2 whole entry) above

O=C1CCC(N2C(=O)c3cccc(NCCCCCC4CCN(CCNC(=O)c5cc6c(o5)C(=O)c5ccccc5C6=O)CC4)c3C2=O)C(=O)N1 (stereo not given)
IC50 (MIA PaCa-2): 1000 nM | inhibition [1]: inactive | Activity [2]: Active | Activity [3]: Active | Activity [4]: inactive | Activity [5]: inactive | Activity [6]: inactive | Activity [7]: Active | Activity [8]: inactive | log2FC [9]: -1.27 | log2FC [10]: -0.97 | log2FC [11]: -0.85 | log2FC [12]: -0.7 | log2FC [13]: -0.69 | log2FC [14]: -0.63 | log2FC [15]: -0.61 | log2FC [16]: -0.61 | log2FC [17]: -0.59 | log2FC [18]: 0.98 | log2FC [19]: 0.66
